{
  "source": "ChEMBL document CHEMBL4049418",
  "about": "“6-OH-Phenanthroquinolizidine Alkaloid and Its Derivatives Exert Potent Anticancer Activity by Delaying S Phase Progression” (J Med Chem, 2017)",
  "key": {"[1]": {"experiment": "Antiproliferative activity against human MRC9 cells assessed as reduction in viability after 72 hrs by SRB assay", "type": "cell-based", "conditions": "MRC9, 72 h", "summary_of_the_method": "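Cells seeded and dosed in triplicate for 72 h. Suspension lines (HL-60, K-562, K562/ADR, HL-60/MX2) were read by MTT: 5 mg/mL MTT stock added, 4 h at 37 °C, formazan dissolved in 10% SDS/5% isobutanol/10 mM HCl, A570. Adherent lines were read by SRB: fixed with cold 10% TCA, stained with 0.4% SRB in 1% acetic acid, A540. IC50 from four-parameter logistic fit; mean of ≥3 independent experiments.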"}, "[2]": {"experiment": "Selectivity ratio of IC50 for human MRC5 cells to IC50 for human A549 cells", "summary_of_the_method": "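SRB assay: A549 (F-12, 10% FBS) and MRC-5/MRC-9 (EMEM, 10% FBS) treated in triplicate 72 h, fixed with ice-cold 10% TCA, stained with 0.4% SRB in 1% acetic acid, absorbance 540 nm; IC₅₀ by four-parameter logistic fit, mean of ≥3 independent experiments.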"}, "[3]": {"experiment": "Cytotoxicity against Sprague-Dawley rat primary neuronal cells assessed as reduction in cell viability after 24 hrs by MTT assay", "type": "cell-based"}, "[4]": {"experiment": "Cytotoxicity against Sprague-Dawley rat primary neuronal cells assessed as reduction in cell viability at 300 nM after 24 hrs by MTT assay", "type": "cell-based", "conditions": "read-out: INH"}, "Bel-7402 [5]": {"tested_on": "Bel-7402", "experiment": "Antiproliferative activity against human Bel7402 cells assessed as reduction in cell viability at 0.12 to 10 nM up to 10 days by fluorescence-based cell imaging method", "type": "functional", "summary_of_the_method": "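Live-cell imaging (IncuCyte ZOOM) of BEL-7402 cells seeded at 1.5 × 10⁴ per well in 12-well plates. Cells treated in triplicate with a concentration gradient and imaged continuously for 10 days to build growth curves.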"}, "Bel-7402 [6]": {"tested_on": "Bel-7402", "experiment": "Cell cycle arrest in human Bel7402 cells assessed as accumulation in S-phase after 24 hrs by propidium iodide staining-based flow cytometry", "type": "functional", "summary_of_the_method": "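BEL-7402 cells exposed for 24 h, then fixed in 70% ethanol at −20 °C for ≥1 h. Stained with 50 μg/mL propidium iodide plus 10 μg/mL RNase A for 30 min in the dark at room temperature. DNA content read by flow cytometry on ≥1.0 × 10⁴ cells per sample.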"}, "Bel-7402 [7]": {"tested_on": "Bel-7402", "experiment": "Cell cycle arrest in human Bel7402 cells assessed as delay in progression of S-phase to G2-phase at 10 nM pre-treated with aphidicolin for 16 hrs followed by compound addition measured up to 24 hrs by propidium iodide staining-based flow cytometric method", "type": "functional", "summary_of_the_method": "(§1)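 Exponentially growing cells synchronized in early S phase with 0.2 μg/mL aphidicolin for 16 h. Cells released into fresh medium with or without compound for set times. Ethanol-fixed, stained with PI/RNase, and cell cycle distribution read by flow cytometry. Representative of three independent experiments.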"}, "Zip-177": {"tested_on": "Zip-177", "experiment": "Cell cycle arrest in human Zip-177 cells assessed as delay in progression of S-phase to G2-phase at 1 to 10 nM pre-treated with aphidicolin for 16 hrs followed by compound addition measured after 24 hrs by propidium iodide staining-based flow cytometric method", "type": "functional", "summary_of_the_method": "as §1"}, "Bel-7402 [8]": {"tested_on": "Bel-7402", "experiment": "Inhibition of DNA synthesis in human Bel7402 cells assessed as BrdU incorporation at 10 nM preincubated for 1 hr followed by BrdU addition for 30 mins by FITC/propidium iodide staining based flow cytometry (reference value: 35.5%)", "type": "functional", "parameters": "scale not given: the % may be the effect or the level left", "summary_of_the_method": "(§2)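 BEL-7402 cells (3 × 10⁵ per well) exposed to compounds 1 h, then labeled with 10 μM BrdU for 30 min; trypsinized, fixed in 70% ethanol at −20 °C ≥1 h, 2 N HCl 20 min, neutralized with 0.1 M borate, stained with anti-BrdU-FITC plus PI 30 min; BrdU-positive cells quantified by flow cytometry; three independent experiments, mean + SD.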"}, "Bel-7402 [9]": {"tested_on": "Bel-7402", "experiment": "Induction of DNA damage in human Bel7402 cells assessed as increase in gamma-H2AX levels at 1 to 100 nM after 1 hr by Western blot analysis", "type": "functional, cell-based", "summary_of_the_method": "(§3)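 BEL-7402 cells (1.5 × 10⁵ per well, 12-well plates) exposed to compounds for 1 h. Phospho-Chk1 Ser345, phospho-Chk2 Thr68 and γH2AX detected by Western blot. Camptothecin at 1 μM served as the DNA-damage reference.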"}, "Bel-7402 [10]": {"tested_on": "Bel-7402", "experiment": "Induction of DNA damage in human Bel7402 cells assessed as increase in CHK1 phosphorylation at Ser345 residue at 1 to 100 nM after 1 hr by Western blot analysis", "type": "functional, cell-based", "summary_of_the_method": "as §3"}, "Bel-7402 [11]": {"tested_on": "Bel-7402", "experiment": "Induction of DNA damage in human Bel7402 cells assessed as increase in CHK2 phosphorylation at Thr68 residue at 1 to 100 nM after 1 hr by Western blot analysis", "type": "functional, cell-based", "summary_of_the_method": "as §3"}, "Bel-7402 [12]": {"tested_on": "Bel-7402", "experiment": "Induction of apoptosis in human Bel7402 cells assessed as viable cells at 1 nM after 72 hrs by Annexin V/propidium iodide staining based flow cytometric analysis (reference value: 92.4%)", "type": "functional", "conditions": "Bel-7402, 72 h, read-out: Activity"}, "Bel-7402 [13]": {"tested_on": "Bel-7402", "experiment": "Induction of apoptosis in human Bel7402 cells assessed as necrotic cells at 1 nM after 72 hrs by Annexin V/propidium iodide staining based flow cytometric analysis (reference value: 0.38%)", "type": "functional"}, "Bel-7402 [14]": {"tested_on": "Bel-7402", "experiment": "Induction of apoptosis in human Bel7402 cells assessed as viable cells at 10 nM after 72 hrs by Annexin V/propidium iodide staining based flow cytometric analysis (reference value: 92.4%)", "type": "functional", "conditions": "Bel-7402, 72 h, read-out: Activity"}, "Bel-7402 [15]": {"tested_on": "Bel-7402", "experiment": "Induction of necrosis in human Bel7402 cells after 72 hrs by trypan blue exclusion assay", "type": "functional, cell-based", "summary_of_the_method": "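BEL-7402 cells seeded at 5 × 10⁴ per well, exposed to compounds 72 h; trypsinized, stained with 0.4% Trypan blue (9:1 dilution) for 3 min; unstained (viable) and stained (necrotic) cells counted separately on a hemocytometer.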"}, "K562/Adr [16]": {"tested_on": "K562/Adr", "experiment": "Effect on P-gp expression in human K562/ADR cells up to 100 nM after 24 hrs by Western blot analysis", "type": "functional, cell-based"}, "KB": {"tested_on": "KB", "experiment": "Cell cycle arrest in human KB/VCR cells assessed as delay in progression of S-phase to G2-phase at 10 nM pre-treated with aphidicolin for 16 hrs followed by compound addition measured up to 12 hrs by propidium iodide staining-based flow cytometric method", "type": "functional", "summary_of_the_method": "as §1"}, "K562/Adr [17]": {"tested_on": "K562/Adr", "experiment": "Cell cycle arrest in human K562/ADR cells assessed as delay in progression of S-phase to G2-phase at 1 to 10 nM pre-treated with aphidicolin for 16 hrs followed by compound addition measured up to 24 hrs by propidium iodide staining-based flow cytometric method", "type": "functional"}, "Bel-7402 [18]": {"tested_on": "Bel-7402", "experiment": "Cell cycle arrest in human Bel7402 cells assessed as delay in progression of S-phase to G2-phase at 0.1 to 1 uM pre-treated with aphidicolin for 16 hrs followed by compound addition measured up to 24 hrs by propidium iodide staining-based flow cytometric method", "type": "functional", "summary_of_the_method": "as §1"}, "Bel-7402 [19]": {"tested_on": "Bel-7402", "experiment": "Inhibition of DNA synthesis in human Bel7402 cells assessed as BrdU incorporation at 1 uM preincubated for 1 hr followed by BrdU addition for 30 mins by FITC/propidium iodide staining based flow cytometry (reference value: 35.5%)", "type": "functional", "parameters": "scale not given: the % may be the effect or the level left", "summary_of_the_method": "as §2"}, "Bel-7402 [20]": {"tested_on": "Bel-7402", "experiment": "Induction of apoptosis in human Bel7402 cells assessed as necrotic cells at 1 uM after 72 hrs by Annexin V/propidium iodide staining based flow cytometric analysis (reference value: 0.38%)", "type": "functional"}, "KB-V1": {"tested_on": "KB-V1", "experiment": "Growth inhibition of human KBV1 cells after 8 days by methylene blue-staining based spectrophotometry", "type": "functional", "conditions": "KB-V1, 192 h"}},
  "note": "Activity calls are given as the source filed them. The calls are words filed in the database; no cut-off is given here.",
  "data": [
    {"smiles": "COc1cc2c3c(c4ccc(O)cc4c2cc1OC)CN1CCCC[C@@H]1C3", "values": [
      {"measurement": "IC50", "setting": "[1]", "value": 2.2, "unit": "nM"},
      {"measurement": "Ratio IC50", "setting": "[2]", "value": "3 - 4"},
      {"measurement": "inhibition (INH)", "setting": "[3]", "value": "Dose-dependent effect"},
      {"measurement": "cytotoxicity at 24 h, 0.3 µM", "setting": "[4]", "value": 50, "unit": "%"},
      {"measurement": "inhibition", "setting": "Bel-7402 [5]", "value": "Active"},
      {"measurement": "Activity", "setting": "Bel-7402 [6]", "value": "Dose-dependent effect"},
      {"measurement": "Activity", "setting": "Bel-7402 [7]", "value": "Active"},
      {"measurement": "Activity", "setting": "Zip-177", "value": "Active"},
      {"measurement": "Activity", "setting": "Bel-7402 [8]", "value": 5.07, "unit": "%"},
      {"measurement": "Activity", "setting": "Bel-7402 [9]", "value": "inactive"},
      {"measurement": "Activity", "setting": "Bel-7402 [10]", "value": "inactive"},
      {"measurement": "Activity", "setting": "Bel-7402 [11]", "value": "inactive"},
      {"measurement": "viability at 0.001 µM", "setting": "Bel-7402 [12]", "value": 94.4, "unit": "%"},
      {"measurement": "Activity", "setting": "Bel-7402 [13]", "value": 0.39, "unit": "%"},
      {"measurement": "viability at 0.01 µM", "setting": "Bel-7402 [14]", "value": 81, "unit": "%"},
      {"measurement": "Activity", "setting": "Bel-7402 [15]", "value": "Dose-dependent effect"},
      {"measurement": "Activity", "setting": "K562/Adr [16]", "value": "inactive"},
      {"measurement": "Activity", "setting": "KB", "value": "Active"},
      {"measurement": "Activity", "setting": "K562/Adr [17]", "value": "Active"}
    ]},
    {"smiles": "COc1cc2c3c(c4cc(OC)c(OC)cc4c2cc1OC)[C@H](O)[C@@H]1CCCN1C3", "values": [
      {"measurement": "Activity", "setting": "Bel-7402 [18]", "value": "Active"},
      {"measurement": "Activity", "setting": "Bel-7402 [19]", "value": 8.01, "unit": "%"},
      {"measurement": "Activity", "setting": "Bel-7402 [20]", "value": 0.81, "unit": "%"},
      {"measurement": "GI50", "setting": "KB-V1", "value": 30, "unit": "nM"}
    ]}
  ]
}
